These results are taken from publication PMC3701436 (Journal of medicinal chemistry, 2012).

Data set [1] has as its target MeV RdRp (Measles virus, UniProt P12576). The experiment in a line: Plasmid-based mini-replicon luciferase assay of RdRp activity in BSR-T7/5 cells. The data set is classed as cell-based. The settings on record: 36 hours post-transfection; averages of three experiments. The method, boiled down:
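BSR-T7/5 cells were transfected with plasmids encoding MeV L, N and P plus a firefly luciferase minigenome reporter, then incubated with a range of test compound concentrations or vehicle. Luciferase activity in cell lysates was read 36 h post-transfection and expressed relative to vehicle-treated samples. Dose-response inhibition curves were generated from the mean of three experiments ± SD.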

Data set [2] addresses hERG channels (Homo sapiens, UniProt Q12809). The data set can be described thus: hERG channel block. Conditions: at a concentration of 10 μM or below. Format: biochemical.
The subject of data set [3] is Caco-2. The experiment in a line: Caco-2 bi-directional permeability assay. Format: in vitro ADME.
Data set [4] deals with bacterial reverse mutation. The experiment in a line: Non-GLP in vitro bacterial reverse mutation. The data set is classed as cell-based.

Chain of MeV RdRp (P12576 whole entry): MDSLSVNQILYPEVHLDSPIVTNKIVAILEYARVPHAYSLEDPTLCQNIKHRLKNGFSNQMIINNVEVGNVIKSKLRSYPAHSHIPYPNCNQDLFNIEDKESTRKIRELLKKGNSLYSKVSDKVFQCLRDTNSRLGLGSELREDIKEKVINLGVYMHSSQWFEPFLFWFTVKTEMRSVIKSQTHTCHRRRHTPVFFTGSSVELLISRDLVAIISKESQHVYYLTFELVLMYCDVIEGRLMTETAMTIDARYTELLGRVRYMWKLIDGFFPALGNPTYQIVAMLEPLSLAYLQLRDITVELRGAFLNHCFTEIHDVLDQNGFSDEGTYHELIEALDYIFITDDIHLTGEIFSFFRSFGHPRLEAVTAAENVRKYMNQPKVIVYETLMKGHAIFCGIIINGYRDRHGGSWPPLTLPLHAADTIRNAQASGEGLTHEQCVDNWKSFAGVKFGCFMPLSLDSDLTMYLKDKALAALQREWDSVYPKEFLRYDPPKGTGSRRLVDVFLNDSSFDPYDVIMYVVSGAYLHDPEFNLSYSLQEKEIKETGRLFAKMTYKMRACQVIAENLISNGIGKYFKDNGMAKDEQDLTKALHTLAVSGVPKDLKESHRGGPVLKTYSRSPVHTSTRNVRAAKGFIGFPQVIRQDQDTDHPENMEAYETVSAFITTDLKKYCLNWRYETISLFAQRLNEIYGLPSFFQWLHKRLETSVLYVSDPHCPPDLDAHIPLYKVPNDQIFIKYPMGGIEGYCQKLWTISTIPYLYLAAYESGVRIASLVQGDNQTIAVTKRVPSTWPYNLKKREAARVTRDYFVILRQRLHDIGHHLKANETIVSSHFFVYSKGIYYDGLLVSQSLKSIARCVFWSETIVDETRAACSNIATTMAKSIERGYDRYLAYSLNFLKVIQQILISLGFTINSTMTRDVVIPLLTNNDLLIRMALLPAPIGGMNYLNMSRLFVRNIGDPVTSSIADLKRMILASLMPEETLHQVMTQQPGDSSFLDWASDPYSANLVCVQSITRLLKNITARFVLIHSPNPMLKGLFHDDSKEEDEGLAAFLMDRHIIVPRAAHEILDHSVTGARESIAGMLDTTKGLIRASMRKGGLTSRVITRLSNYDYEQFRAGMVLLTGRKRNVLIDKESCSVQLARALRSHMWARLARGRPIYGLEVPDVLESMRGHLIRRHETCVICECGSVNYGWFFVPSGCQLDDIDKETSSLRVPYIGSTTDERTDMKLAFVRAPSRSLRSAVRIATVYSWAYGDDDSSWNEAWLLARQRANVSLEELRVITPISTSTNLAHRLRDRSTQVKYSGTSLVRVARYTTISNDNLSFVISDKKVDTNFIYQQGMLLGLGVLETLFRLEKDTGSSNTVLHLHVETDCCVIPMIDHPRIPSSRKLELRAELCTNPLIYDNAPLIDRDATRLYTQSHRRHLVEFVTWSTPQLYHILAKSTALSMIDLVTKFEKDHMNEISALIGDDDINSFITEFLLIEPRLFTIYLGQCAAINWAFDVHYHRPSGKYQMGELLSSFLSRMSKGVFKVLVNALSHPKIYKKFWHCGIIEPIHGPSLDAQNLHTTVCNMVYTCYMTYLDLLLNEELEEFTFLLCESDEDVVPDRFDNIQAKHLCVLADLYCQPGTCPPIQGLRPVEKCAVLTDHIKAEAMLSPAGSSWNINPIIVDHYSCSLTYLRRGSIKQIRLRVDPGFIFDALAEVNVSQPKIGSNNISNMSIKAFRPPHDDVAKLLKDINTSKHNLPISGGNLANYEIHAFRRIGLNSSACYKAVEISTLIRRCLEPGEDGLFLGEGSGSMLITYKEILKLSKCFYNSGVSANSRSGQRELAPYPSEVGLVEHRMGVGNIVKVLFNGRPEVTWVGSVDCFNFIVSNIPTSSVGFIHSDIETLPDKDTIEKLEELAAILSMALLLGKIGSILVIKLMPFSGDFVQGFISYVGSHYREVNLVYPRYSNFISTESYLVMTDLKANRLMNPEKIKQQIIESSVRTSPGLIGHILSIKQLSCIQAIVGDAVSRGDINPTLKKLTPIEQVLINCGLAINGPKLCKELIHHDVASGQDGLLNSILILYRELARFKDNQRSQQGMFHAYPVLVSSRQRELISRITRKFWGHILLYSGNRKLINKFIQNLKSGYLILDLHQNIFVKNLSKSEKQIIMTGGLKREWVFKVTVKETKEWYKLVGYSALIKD
Chain of MeV RdRp (P03422 whole entry, further chain): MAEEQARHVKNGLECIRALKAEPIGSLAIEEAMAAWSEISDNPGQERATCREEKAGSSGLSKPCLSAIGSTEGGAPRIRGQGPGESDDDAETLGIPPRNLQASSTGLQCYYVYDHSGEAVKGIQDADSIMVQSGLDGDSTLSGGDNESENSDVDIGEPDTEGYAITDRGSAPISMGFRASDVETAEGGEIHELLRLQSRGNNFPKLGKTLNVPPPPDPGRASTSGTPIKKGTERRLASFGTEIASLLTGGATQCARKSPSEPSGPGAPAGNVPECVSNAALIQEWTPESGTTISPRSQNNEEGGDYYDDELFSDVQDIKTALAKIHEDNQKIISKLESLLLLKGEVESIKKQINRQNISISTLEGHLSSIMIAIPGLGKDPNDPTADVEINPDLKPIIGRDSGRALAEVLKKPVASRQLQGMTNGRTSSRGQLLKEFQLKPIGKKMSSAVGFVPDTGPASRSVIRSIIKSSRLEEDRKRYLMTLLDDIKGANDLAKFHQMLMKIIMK
Chain of hERG channels (Q12809 whole entry): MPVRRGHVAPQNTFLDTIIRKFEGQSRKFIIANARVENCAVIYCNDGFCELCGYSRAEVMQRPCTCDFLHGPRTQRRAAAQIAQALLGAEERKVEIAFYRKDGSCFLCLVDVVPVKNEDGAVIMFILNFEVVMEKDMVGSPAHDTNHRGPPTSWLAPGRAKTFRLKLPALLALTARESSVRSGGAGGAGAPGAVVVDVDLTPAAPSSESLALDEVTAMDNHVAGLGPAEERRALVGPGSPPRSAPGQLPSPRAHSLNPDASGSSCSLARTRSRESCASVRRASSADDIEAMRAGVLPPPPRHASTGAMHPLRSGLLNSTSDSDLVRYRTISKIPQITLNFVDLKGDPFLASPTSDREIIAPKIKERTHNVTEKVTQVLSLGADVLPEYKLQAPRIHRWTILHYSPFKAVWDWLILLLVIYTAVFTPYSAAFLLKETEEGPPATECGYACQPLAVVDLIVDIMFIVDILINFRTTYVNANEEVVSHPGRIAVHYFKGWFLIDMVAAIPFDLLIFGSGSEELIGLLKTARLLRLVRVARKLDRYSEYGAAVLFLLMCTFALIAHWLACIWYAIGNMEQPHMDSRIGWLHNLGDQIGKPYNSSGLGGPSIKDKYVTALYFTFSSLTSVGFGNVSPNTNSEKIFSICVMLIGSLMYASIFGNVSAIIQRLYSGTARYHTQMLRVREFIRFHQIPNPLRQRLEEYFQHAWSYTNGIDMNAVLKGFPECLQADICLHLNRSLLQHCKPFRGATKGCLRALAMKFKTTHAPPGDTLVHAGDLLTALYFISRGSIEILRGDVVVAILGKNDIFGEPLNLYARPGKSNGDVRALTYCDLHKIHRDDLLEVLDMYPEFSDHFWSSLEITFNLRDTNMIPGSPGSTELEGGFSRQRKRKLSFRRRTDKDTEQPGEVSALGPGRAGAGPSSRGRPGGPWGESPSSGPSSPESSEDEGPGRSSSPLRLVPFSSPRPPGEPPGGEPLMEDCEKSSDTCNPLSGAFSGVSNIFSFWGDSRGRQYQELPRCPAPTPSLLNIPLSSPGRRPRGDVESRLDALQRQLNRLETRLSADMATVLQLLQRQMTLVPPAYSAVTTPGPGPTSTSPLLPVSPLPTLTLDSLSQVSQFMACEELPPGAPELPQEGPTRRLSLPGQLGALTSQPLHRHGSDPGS

On to `Cn1nc(C(F)(F)F)cc1C(=O)Nc1ccc(S(=O)(=O)N2CCCCC2)cc1` [Compound 2], for which, in data set [1], the “inhibition of viral RdRp activity (relative luciferase activity)” value is “dose-dependent inhibition”. Moreover, the hERG channel block result in data set [2] is given as “did not block”. In addition, the permeability entry in data set [3] is reported as “high permeability”. For the same molecule, the “mutagenicity (Ames)” value in data set [4] is recorded as “non-mutagenic”.
As for `Cn1nc(C(F)(F)F)cc1C(=O)Nc1ccc(S(=O)(=O)N2CCCC[C@H]2CCN2CCOCC2)cc1` [Compound 2o, (S)-1-methyl-N-(4-((2-(2-morpholinoethyl)piperidin-1-yl)sulfonyl)phenyl)-3-(trifluoromethyl)-1H-pyrazole-5-carboxamid], in data set [1], the “inhibition of viral RdRp activity (relative luciferase activity)” value is on record as “dose-dependent inhibition”. For the same molecule, the permeability result in data set [3] is reported as “high permeability”.
